Experiment [1] deals with K. pneumoniae NCTC 13438. The experiment in a line: Broth micro-dilution MIC / dose-response growth inhibition. Particulars: for MIC: Klebsiella pneumoniae, NCTC13438, read-out: K. pneumoniae NCTC 13438 MIC; for K. pneumoniae NCTC 13438 Interp.: S/R interpretation by EUCAST breakpoint, ECOFF or fold vs QC strain. It counts as cell-based, Klebsiella pneumoniae.
Experiment [2] concerns A. baumannii NCTC 13424. Described as above. It counts as cell-based, Acinetobacter baumannii. Particulars: for MIC: Acinetobacter baumannii, NCTC13424, read-out: A. baumannii NCTC 13424 MIC; for A. baumannii NCTC 13424 Interp.: S/R interpretation by EUCAST breakpoint, ECOFF or fold vs QC strain.
In experiment [3] the test system is K. pneumoniae Ecl8. The description is as above. It counts as cell-based, Klebsiella pneumoniae. Particulars: for MIC: Klebsiella pneumoniae, ECL8, read-out: K. pneumoniae Ecl8 MIC; for K. pneumoniae Ecl8 Interp.: S/R interpretation by EUCAST breakpoint, ECOFF or fold vs QC strain.
The subject of experiment [4] is primary screening strains (A. baumannii NCTC 13424, K. pneumoniae NCTC 13438, K. pneumoniae Ecl8). Description: HTS / susceptibility assay with the primary screening strains. It counts as cell-based. Particulars: 50 mg L^−1, positive control. The procedure, abridged:
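Broth microdilution (EUCAST method adapted to 384-well); inoculum 5 × 10^5 CFU mL−1 (OD600 0.0005); static at 37 °C in 5% CO2 for 24 h (K. pneumoniae) or 20 h (A. baumannii); compound at one concentration in duplicate, or two concentrations (1.4–68.0 μM, 0.5% DMSO) singly for one library; OD600 read; % growth inhibition normalised between apramycin 50 mg L−1 and DMSO wells; actives called at 3σ.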

Converted amounts (≈) assume the structure as drawn. Bounds are passed on as bounds.

Broadly, the MIC is the smallest concentration in the dilution series that meets the test's criterion for growth inhibition. With `NCC[C@H](O)C(=O)N[C@@H]1C[C@H](N)[C@@H](O[C@H]2O[C@H](CN)[C@@H](O)[C@H](O)[C@H]2O)[C@H](O)[C@H]1O[C@H]1O[C@H](CO)[C@@H](O)[C@H](N)[C@H]1O` [Amikacin], in experiment [1], the MIC was found to be 64 µg/mL (≈ 109 µM) and the “K. pneumoniae NCTC 13438 Interp.” value is on record as “R”. Besides, in experiment [2], the MIC is more than 512 µg/mL and the “A. baumannii NCTC 13424 Interp.” value is “R”. In experiment [3], the MIC amounted to 2 µg/mL (≈ 3.42 µM) and the “K. pneumoniae Ecl8 Interp.” value is listed as “S”.
Regarding `CN[C@@H]1[C@@H](O[C@H]2O[C@H](CO)[C@@H](N)[C@H](O)[C@H]2O)OC2C[C@@H](N)[C@@H](O[C@H]3[C@H](O)[C@@H](O)[C@H](N)C[C@@H]3N)OC2[C@@H]1O` (some centres unmarked) [Apramycin], in experiment [1], the MIC was determined as 4 µg/mL (≈ 7.41 µM) and the “K. pneumoniae NCTC 13438 Interp.” value is listed as “S ^c”. Besides, in experiment [2], the MIC came out at 8 µg/mL (≈ 14.8 µM) and the “A. baumannii NCTC 13424 Interp.” value is “S ^c”. Besides, in experiment [4], the “growth inhibition of primary screening strains” value is reported as “completely inhibited the growth”. Further, in experiment [3], the MIC is 4 µg/mL (≈ 7.41 µM) and the “K. pneumoniae Ecl8 Interp.” value was “S ^c”.
On to `C[C@H]1[C@H](NC(=O)/C(=N\OC(C)(C)C(=O)O)c2csc(N)n2)C(=O)N1S(=O)(=O)O` [Aztreonam], for which, in experiment [1], the MIC is more than 512 µg/mL and the “K. pneumoniae NCTC 13438 Interp.” value is on record as “R”. For the same compound, the minimal inhibitory concentration (MIC) in experiment [2] amounted to 32 µg/mL (≈ 73.5 µM). Also, in experiment [3], the MIC worked out at 0.25 µg/mL (≈ 0.574 µM) and the “K. pneumoniae Ecl8 Interp.” value is reported as “S”.
On to `CO/N=C(\C(=O)N[C@@H]1C(=O)N2C(C(=O)[O-])=C(C[N+]3(C)CCCC3)CS[C@H]12)c1csc(N)n1` [Cefepime], for which, in experiment [1], the minimum inhibitory concentration (MIC) was 128 µg/mL (≈ 266 µM) and the “K. pneumoniae NCTC 13438 Interp.” value was “R”. In addition, in experiment [2], the minimum inhibitory concentration (MIC) amounted to 32 µg/mL (≈ 66.6 µM) and the “A. baumannii NCTC 13424 Interp.” value is reported as “R”. In experiment [3], the MIC was 0.12 µg/mL (≈ 0.25 µM) and the “K. pneumoniae Ecl8 Interp.” value is given as “S”.
For the compound `CO/N=C(\C(=O)N[C@@H]1C(=O)N2C(C(=O)O)=C(COC(C)=O)CS[C@H]12)c1csc(N)n1` [Cefotaxime], in experiment [1], the minimal inhibitory concentration (MIC) stood at 256 µg/mL (≈ 562 µM) and the “K. pneumoniae NCTC 13438 Interp.” value is given as “R”. In experiment [2], the MIC worked out at 512 µg/mL (≈ 1120 µM) and the “A. baumannii NCTC 13424 Interp.” value was “R”. For the same compound, in experiment [3], the MIC stood at 0.06 µg/mL (≈ 0.132 µM) and the “K. pneumoniae Ecl8 Interp.” value is on record as “S”.
Turning to `CC(C)(O/N=C(\C(=O)N[C@@H]1C(=O)N2C(C(=O)[O-])=C(C[n+]3ccccc3)CS[C@H]12)c1csc(N)n1)C(=O)O` [Ceftazidime], in experiment [1], the MIC stood at 512 µg/mL (≈ 937 µM) and the “K. pneumoniae NCTC 13438 Interp.” value is given as “R”. In experiment [2], the MIC is 64 µg/mL (≈ 117 µM) and the “A. baumannii NCTC 13424 Interp.” value was “R”. Moreover, in experiment [3], the MIC worked out at 0.5 µg/mL (≈ 0.915 µM) and the “K. pneumoniae Ecl8 Interp.” value is reported as “S”.
Regarding `O=C(N[C@H](CO)[C@H](O)c1ccc([N+](=O)[O-])cc1)C(Cl)Cl` [Chloramphenicol], in experiment [1], the minimum inhibitory concentration (MIC) came to 32 µg/mL (≈ 99 µM) and the “K. pneumoniae NCTC 13438 Interp.” value is on record as “R”. For the same compound, in experiment [2], the minimum inhibitory concentration (MIC) came out at 64 µg/mL (≈ 198 µM). Besides, in experiment [3], the minimal inhibitory concentration (MIC) came to 4 µg/mL (≈ 12.4 µM) and the “K. pneumoniae Ecl8 Interp.” value was “S”.
As for `O=C(O)c1cn(C2CC2)c2cc(N3CCNCC3)c(F)cc2c1=O` [Ciprofloxacin], in experiment [1], the minimum inhibitory concentration (MIC) was more than 512 µg/mL. Also, the “A. baumannii NCTC 13424 Interp.” value in experiment [2] is “R”.
Regarding `C[C@@H]1O[C@@H]1P(=O)(O)O` [Fosfomycin], the MIC in experiment [1] was determined as 16 µg/mL (≈ 116 µM); in experiment [2] it was 64 µg/mL (≈ 464 µM); in experiment [3] it was 64 µg/mL (≈ 464 µM). In addition, in experiment [1], the “K. pneumoniae NCTC 13438 Interp.” value is “S”. Moreover, the “K. pneumoniae Ecl8 Interp.” value in experiment [3] was “R”.
Regarding `CNC(C)C1CCC(N)C(OC2C(N)CC(N)C(OC3OCC(C)(O)C(NC)C3O)C2O)O1` (centres unmarked) [Gentamicin], in experiment [1], the minimum inhibitory concentration (MIC) is 4 µg/mL (≈ 8.38 µM) and the “K. pneumoniae NCTC 13438 Interp.” value was “R”. Further, in experiment [2], the minimum inhibitory concentration (MIC) was more than 512 µg/mL and the “A. baumannii NCTC 13424 Interp.” value is recorded as “R”. For the same compound, in experiment [3], the minimum inhibitory concentration (MIC) worked out at 1 µg/mL (≈ 2.09 µM) and the “K. pneumoniae Ecl8 Interp.” value was “S”.
As to `C[C@@H](O)[C@H]1C(=O)N2C(C(=O)O)=C(SCCN=CN)C[C@H]12` [Imipenem], in experiment [1], the minimal inhibitory concentration (MIC) stood at 128 µg/mL (≈ 428 µM) and the “K. pneumoniae NCTC 13438 Interp.” value is on record as “R”. In experiment [2], the minimum inhibitory concentration (MIC) turned out to be 128 µg/mL (≈ 428 µM) and the “A. baumannii NCTC 13424 Interp.” value is on record as “R”. Moreover, in experiment [3], the MIC came out at 0.25 µg/mL (≈ 0.835 µM) and the “K. pneumoniae Ecl8 Interp.” value is on record as “S”.
As to `C[C@H]1COc2c(N3CCN(C)CC3)c(F)cc3c(=O)c(C(=O)O)cn1c23` [Levofloxacin], in experiment [1], the MIC was determined as 128 µg/mL (≈ 354 µM) and the “K. pneumoniae NCTC 13438 Interp.” value is “R”. Besides, in experiment [2], the minimal inhibitory concentration (MIC) is 32 µg/mL (≈ 88.6 µM) and the “A. baumannii NCTC 13424 Interp.” value is given as “R”. Moreover, in experiment [3], the minimum inhibitory concentration (MIC) was found to be 0.12 µg/mL (≈ 0.332 µM) and the “K. pneumoniae Ecl8 Interp.” value is reported as “S”.
`C[C@@H](O)[C@H]1C(=O)N2C(C(=O)O)=C(S[C@@H]3CN[C@H](C(=O)N(C)C)C3)[C@H](C)[C@H]12` [Meropenem]: the “K. pneumoniae NCTC 13438 Interp.” value in experiment [1] was “R”. Moreover, in experiment [2], the minimal inhibitory concentration (MIC) is 64 µg/mL (≈ 167 µM) and the “A. baumannii NCTC 13424 Interp.” value is “R”. In experiment [3], the minimal inhibitory concentration (MIC) is 0.06 µg/mL (≈ 0.156 µM) and the “K. pneumoniae Ecl8 Interp.” value was “S”.
On to `CN(C)c1ccc(O)c2c1C[C@H]1C[C@H]3[C@H](N(C)C)C(O)=C(C(N)=O)C(=O)[C@@]3(O)C(O)=C1C2=O` [Minocycline], for which, in experiment [1], the minimal inhibitory concentration (MIC) worked out at 4 µg/mL (≈ 8.74 µM) and the “K. pneumoniae NCTC 13438 Interp.” value is “S ^b”. Further, in experiment [2], the MIC turned out to be 4 µg/mL (≈ 8.74 µM) and the “A. baumannii NCTC 13424 Interp.” value is “S ^b”. Besides, in experiment [3], the minimum inhibitory concentration (MIC) was determined as 2 µg/mL (≈ 4.37 µM) and the “K. pneumoniae Ecl8 Interp.” value is recorded as “S ^b”.
Regarding `Cc1cc(NS(=O)(=O)c2ccc(N)cc2)no1` [Sulfamethoxazole], in experiment [1], the MIC was more than 512 µg/mL and the “K. pneumoniae NCTC 13438 Interp.” value is listed as “R ^c”. In experiment [2], the minimal inhibitory concentration (MIC) is more than 512 µg/mL and the “A. baumannii NCTC 13424 Interp.” value is recorded as “R ^c”. In addition, in experiment [3], the minimum inhibitory concentration (MIC) amounted to 64 µg/mL (≈ 253 µM) and the “K. pneumoniae Ecl8 Interp.” value was “R ^c”.
For `CN(C)[C@@H]1C(O)=C(C(N)=O)C(=O)[C@@]2(O)C(O)=C3C(=O)c4c(O)cccc4[C@@](C)(O)[C@H]3C[C@@H]12` [Tetracycline], in experiment [1], the MIC turned out to be 4 µg/mL (≈ 9 µM) and the “K. pneumoniae NCTC 13438 Interp.” value is on record as “S ^b”. For the same compound, in experiment [2], the MIC came out at 256 µg/mL (≈ 576 µM) and the “A. baumannii NCTC 13424 Interp.” value was “R ^b”. In experiment [3], the MIC stood at 1 µg/mL (≈ 2.25 µM) and the “K. pneumoniae Ecl8 Interp.” value is “S ^b”.
In the case of `NC[C@H]1O[C@H](O[C@H]2[C@H](O)[C@@H](O[C@H]3O[C@H](CO)[C@@H](O)[C@H](N)[C@H]3O)[C@H](N)C[C@@H]2N)[C@H](N)C[C@@H]1O` [Tobramycin], in experiment [1], the MIC was 32 µg/mL (≈ 68.4 µM) and the “K. pneumoniae NCTC 13438 Interp.” value is “R”. For the same compound, in experiment [2], the MIC was more than 512 µg/mL and the “A. baumannii NCTC 13424 Interp.” value is “R”. For the same compound, in experiment [3], the minimum inhibitory concentration (MIC) came to 1 µg/mL (≈ 2.14 µM) and the “K. pneumoniae Ecl8 Interp.” value is listed as “S”.
As to `COc1cc(Cc2cnc(N)nc2N)cc(OC)c1OC` [Trimethoprim], in experiment [1], the minimum inhibitory concentration (MIC) was more than 512 µg/mL and the “K. pneumoniae NCTC 13438 Interp.” value is reported as “R”. Besides, in experiment [2], the MIC is 128 µg/mL (≈ 441 µM) and the “A. baumannii NCTC 13424 Interp.” value is “R”. In experiment [3], the minimal inhibitory concentration (MIC) turned out to be 4 µg/mL (≈ 13.8 µM) and the “K. pneumoniae Ecl8 Interp.” value is given as “S”.
On to Colistin, for which, in experiment [1], the “K. pneumoniae NCTC 13438 Interp.” value is reported as “S ^b”. Also, in experiment [2], the “A. baumannii NCTC 13424 Interp.” value was “S ^b”. Also, the “K. pneumoniae Ecl8 Interp.” value in experiment [3] was “S ^b”.
On to Polymyxin B, for which the “K. pneumoniae NCTC 13438 Interp.” value in experiment [1] is “S ^c”. Besides, the “A. baumannii NCTC 13424 Interp.” value in experiment [2] was “S ^c”. For the same compound, the “K. pneumoniae Ecl8 Interp.” value in experiment [3] was “S ^c”.

These data come from PMC10963893 (eBioMedicine, 2024).
